TNAP inh hi DEA: blocks human TNAP under high phosphate acceptor concentration; hit rate 0.03% among 200,000; P05186; AID 1135; purified TNAP, CDP-star luminescence, 1 M DEA; inhibition, % at 20 µM;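 active = over 50% inhibition of tissue-nonspecific alkaline phosphatase at 20 µM in the single-dose screen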;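 note: plate controls were DMSO wells for no effect and EDTA-quenched wells as full inhibition for full effect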
ABCG2 inh: inhibitors of human ABCG2 transporter, ABCB1 counter-screen; Q9UNQ0; IgMXP3 cells, JC-1 efflux, flow cytometry; inhibition, % at 6.6 µM; hit rate 0.1% among 190,000;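 active = inhibition above 80%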;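 note: 0% = DMSO and 100% = nicardipine control wells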
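Read-out basis: Efflux inhibition in percent versus controls | Test system: ABCG2 IgMXP3 and barcoded ABCB1 CCRF-Adr cell mix | Quantity: 3 million cells/mL in well | Schedule: 10 min at 25 °C | Control set: Nicardipine as high control, DMSO as low control | Reagent: JC-1 as fluorescent efflux pump substrate | Signal: Flow cytometry of retained JC-1 fluorescence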
ABCB1 inh: human ABCB1 inhibition, ABCG2 as counter-screen. CCRF-Adr cells, JC-1 efflux, flow cytometry. P08183. hit rate 0.067% among 190,000. inhibition, % at 6.6 µM; in the data active = inhibition above about 40%;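 note: 0% = vehicle and 100% = reference inhibitor; higher value means more JC-1 retained so stronger ABCB1 efflux block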
TNAP act hi DEA: increases human TNAP activity under high phosphate acceptor concentration | P05186 | purified TNAP, CDP-star luminescence, 1 M DEA, 30 min; stronger effect = higher value; 0 = EDTA background, 1 = DMSO-only activity | activation factor at 20 µM | 200,000 tested, under 10 active | AID 1136;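 active = activation factor at least 2 at 20 µM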
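Test system – human TNAP · Doses – 20 µM single point · Incubation – 30 min, room temperature · Signal – luminescent substrate turnover signal · Read-out basis – activation factor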
PKD1 inh: blocks activity of human protein kinase D1 | hit rate 0.056% among 200,000 | PKD1 kinase fluorescence polarization assay | inhibition, % (test concentration not listed); in the data active = inhibition above about 50%
Target sequence (Q15139 whole entry, looked up): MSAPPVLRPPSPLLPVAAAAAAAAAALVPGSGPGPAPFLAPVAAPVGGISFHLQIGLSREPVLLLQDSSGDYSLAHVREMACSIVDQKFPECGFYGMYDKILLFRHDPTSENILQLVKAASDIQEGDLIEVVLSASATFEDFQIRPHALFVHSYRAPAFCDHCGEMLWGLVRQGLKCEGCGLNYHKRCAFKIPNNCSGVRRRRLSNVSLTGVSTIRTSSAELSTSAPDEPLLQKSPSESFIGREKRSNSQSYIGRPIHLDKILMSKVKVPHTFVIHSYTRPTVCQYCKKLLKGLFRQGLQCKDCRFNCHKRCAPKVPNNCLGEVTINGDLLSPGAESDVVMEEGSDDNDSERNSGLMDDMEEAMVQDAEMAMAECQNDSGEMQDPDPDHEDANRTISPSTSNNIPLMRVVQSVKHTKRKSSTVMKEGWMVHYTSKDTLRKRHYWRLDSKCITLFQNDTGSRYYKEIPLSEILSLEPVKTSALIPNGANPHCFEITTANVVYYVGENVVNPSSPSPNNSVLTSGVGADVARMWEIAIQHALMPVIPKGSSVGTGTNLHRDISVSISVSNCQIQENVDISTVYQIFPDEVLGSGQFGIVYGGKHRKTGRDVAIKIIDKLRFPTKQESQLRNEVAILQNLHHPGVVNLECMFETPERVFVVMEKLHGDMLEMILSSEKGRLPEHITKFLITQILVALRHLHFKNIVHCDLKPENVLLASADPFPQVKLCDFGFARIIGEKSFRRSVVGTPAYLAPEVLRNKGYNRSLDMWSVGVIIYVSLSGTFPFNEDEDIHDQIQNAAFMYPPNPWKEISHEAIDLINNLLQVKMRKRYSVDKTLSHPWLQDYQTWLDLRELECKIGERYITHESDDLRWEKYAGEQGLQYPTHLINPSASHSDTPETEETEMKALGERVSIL
TNAP inh noacc: inhibitors of human TNAP without phosphate acceptor. purified TNAP, CDP-star luminescence, 30 min. inhibition, % at 20 µM. hit rate 0.26% among 200,000. AID 1012;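 active = tissue-nonspecific alkaline phosphatase inhibition above about 50% at 20 µM in the single-dose screen, limit read from the data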;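 note: 0% = DMSO negative control and 100% = EDTA positive control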
The depositor's hits bear a star; i = inactive; . = no result given; + = active, no number. Hits are enriched below; roughly 0.48% of the tested compounds scored in any of these assays.

SMILES	TNAP inh hi DEA	ABCG2 inh	ABCB1 inh	TNAP act hi DEA	PKD1 inh	TNAP inh noacc
S=C(NCCc1ccccc1)Nc1cccc2cnccc12	2	2	0	1	1	53*
CCOc1ccc2ccccc2c1/C=N/NC(=O)CNC(=O)Cc1ccccc1	1	10	2	1	2	-4
COc1ccc(OC)c(/C=N/NC(=O)CCc2ccc(O)c(O)c2)c1	14	27	2	0.9	4	62*
Cc1scc(C(=O)N/N=C/c2ccc(Cl)s2)c1C	-5	7	0	1	3	-10
Cc1nc(N)c(C#N)c(-c2ccccc2)c1C	-5	4	1	1.1	0	-4
CC(C)CSC1=NSC2=NC(=O)/C(=C\c3coc4ccccc4c3=O)C(=N)N12	6	+	134*	0.9	-11	13
COC(=O)c1ccc(CSc2n[nH]c(C)n2)o1	-1	2	0	1	-4	-4
COc1ccccc1NC(=O)CN1CCC(n2nnc3cc(F)ccc32)CC1	-3	5	1	1	-9	-9
Cc1ccc(C(=O)NCC(=O)Nc2cccc(C(F)(F)F)c2)cc1	-4	18	0	1	19	-18
CSC1=NSC2=NC(=O)/C(=C\c3coc4ccccc4c3=O)C(=N)N12	3	63	11	1	-3	-14
CCOc1ccc(C/C(O)=C2\C(=O)CC(C)(C)CC2=NCC(=O)O)cc1OCC	-5	0	0	1	0	-13
CC(C)n1c(-c2ccccc2F)n[nH]c1=S	3	0	0	1	-13	69*
CCOc1ccc(/C=N/NC(=O)c2c(C)n(C)c3ccc(OC)cc23)cc1	-8	3	1	1.1	-4	-6
Cc1cc(C)c(C)c(OCCCN(C)C)c1	-3	14	3	1	-11	-12
CCCc1cc(=O)[nH]c(SCC(=O)NCCC2=CCCCC2)n1	-7	12	2	1.1	3	-13
CCCN(CC1CCCO1)C(=O)CCc1nnc(-c2cc(C)on2)o1 (configuration not stated)	-5	1	0	1	-3	-10
Cc1ccc(-c2nc(SCC(=O)c3c(N)n(C)c(=O)n(C)c3=O)n[nH]2)cc1	8	-2	-1	0.9	-8	88*
COc1cc(C(=O)Nc2cc(-c3ccccc3)[nH]n2)cc(OC)c1OC	-6	2	1	1.1	.	63*
N#CC1=C(N)Nc2nc3ccccc3n2C1c1ccc(Cl)cc1 (configuration not stated)	-4	10	0	1	0	-10
CCOC(=O)c1cc(NC(=O)Nc2nc3ccccc3s2)c(C)nc1C	3	12	0	1	-15	58*
CC(C)=CCCC(C)CN1CCC(N2CCC(C(=O)NC(C)C)CC2)CC1 (configuration not stated)	-2	5	1	1	13	-11
Cc1ccc(C2NCCS2)cc1 (configuration not stated)	2	-1	0	1	-2	63*
CCc1ccc(N(CC(=O)NCc2ccc(F)cc2)C(=O)c2csnn2)cc1	-1	1	0	1	-8	0
CCN(CC)c1ccc2cc(-c3nc(-c4ccc(OC)cc4)cs3)c(=O)oc2c1	17	+	+	0.8	-38	3
CN(Cc1ccccc1)Cc1nc2scc(-c3ccccc3)c2c(=O)[nH]1	-3	3	1	1	10	-57
SMILES	TNAP inh hi DEA	ABCG2 inh	ABCB1 inh	TNAP act hi DEA	PKD1 inh	TNAP inh noacc
O=C1c2ccccc2-c2onc3ccc(NCCCn4ccnc4)c1c23	21	0	3	0.8	94*	31
O=C(C[n+]1ccc(C(=O)N/N=C/c2ccc(O)cc2)cc1)c1ccccc1	0	0	0	1	-3	51*
O=C1Nc2ccccc2N(O)N1c1cc(-c2ccc(Cl)cc2)[nH]n1	-2	1	0	1	0	63*
CSc1nc(-c2ccccc2)nn1S(=O)(=O)c1ccccc1	-3	2	0	1	-6	54*
CCS(=O)(=O)n1nc(-c2ccccc2)nc1SC	-4	4	0	1	-5	54*
CCOc1ccc(C(c2c(C)[nH][nH]c2=O)c2c(C)[nH][nH]c2=O)cc1OC	65*	2	-1	0.4	-4	47
O=C(c1cccnc1)n1nc(-c2ccco2)nc1NCc1cccs1	-2	14	0	1	11	63*
CCCCc1ccc(NC2=NCC(=O)N2CCc2ccccc2)cc1	-7	1	0	1.1	-7	-7
C=CCOc1c(Br)cc(/C=N/n2c(CC)n[nH]c2=S)cc1Br	16	-3	-1	0.8	-1	59*
COc1cccc2c(SCC(=O)N/N=C/c3ccc(O)c(O)c3)cc(C)nc12	11	1	0	0.9	0	72*
CN(C)c1ccc(/C=C/c2ccc3ccccc3[n+]2C)cc1	57*	1	0	0.4	-3	57*
CSc1nc(-c2ccccc2)nn1C(=O)c1ccccc1	0	0	0	1	-1	56*
CC(C)n1c(-c2ccc(C(C)(C)C)cc2)n[nH]c1=S	-3	0	0	1	-8	-5
COC(=O)c1ccccc1NC(=O)CSc1n[nH]c(-c2cccnc2)n1	32	2	0	0.7	-2	69*
COc1ccc(-c2cc(C(=O)NN)[nH]n2)cc1OC	4	0	-1	1	1	30
CCOC(=O)c1sc(NC(=O)CSc2nc(C)cc(C)n2)c(C#N)c1C	-5	3	1	1	-16	-16
O=C(COC(=O)c1cccs1)Nc1cccc(S(=O)(=O)NC2=NCCCCC2)c1	0	2	0	1	-4	-2
O=C(COC(=O)c1ccc2ccccc2n1)Nc1cccc(S(=O)(=O)NC2=NCCCCC2)c1	-97	6	1	2*	-2	-51
COc1ccc(Cl)cc1NC(=O)CN1CCC(n2nnc3cc(C)ccc32)CC1	-173	5	1	2.7*	7	i
Cc1[nH]c(=O)[nH]c(=O)c1S(=O)(=O)N1CCCC(C(=O)NCCC2=CCCCC2)C1 (configuration not stated)	-4	4	2	1	2	-4
COc1ccc2c(c1)c(C(=O)N/N=C/c1ccc(O)c(O)c1)c(C)n2C	1	1	1	1	17	56*
Cc1ccc(-n2c(-c3ccccc3)c[n+]3c2CCc2ccccc2-3)c(C)c1	-5	0	0	1	5	-13
Nc1cc(=O)[nH]c(SCC(=O)Nc2cccc(Cl)c2Cl)n1	4	0	0	1	-5	-4
